Type in all cases: functional
The species named for test [1] is Cavia porcellus. Put plainly: Concentration needed to elicit a 75% increase beyond control in coronary flow in ''Langendorff'', guinea pig heart (in vitro). In outline:
(§1)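 Isolated Langendorff-perfused guinea pig hearts infused with a range of drug concentrations; force (g), rate (beats/min) and coronary flow (mL/min) recorded. A linear regression of percent-control flow gives C175, the micromolar concentration raising flow to 175% of control, reported only if within the tested range. Raw data analysed by paired t tests.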

For test [2], the system named is Rattus norvegicus. Description: Ability to lower blood pressure in the spontaneously hypertensive rat (SHR) at 1 mg/kg (p.o.). The conditions noted are these: route oral. The procedure, abridged: (§2)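 Spontaneously hypertensive rats dosed orally at the stated dose; read-out is the maximum fall in blood pressure (mmHg), with significance shown as P.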
Test [3] is filed under the species Cavia porcellus. Put plainly: Concentration needed to achieve a 75% increase in coronary blood flow in 'Langendorff', guinea pig heart (in vitro Negative inotropic potency). The procedure, abridged: as §1
For test [4], the species on record is Cavia porcellus. Description: Concentration needed to achieve a 75% increase in coronary blood flow in 'Langendorff', guinea pig heart (in vitro negative inotropic activity). The procedure, abridged:
as §1

The species entered for test [5] is Oryctolagus cuniculus. Description: Inhibition of [Ca2+] influx in response to a stimulus of norepinephrine (NE, 10 uM) expressed as percent change from control. The procedure, abridged: (§3)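 Test compounds at 10 μM; tension and calcium influx each expressed as % change from control, measured against KCl ([…]) or NE (10 μM) stimulus.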
The species named for test [6] is Oryctolagus cuniculus. Put plainly: In vitro inhibition of development of isometric tension, in response to KCl (60 uM) in rabbit aorta expressed as percent change from control. The procedure, abridged:
as §3

For test [7], the system named is Rattus norvegicus. Put plainly: Ability to lower blood pressure in the spontaneously hypertensive rat (SHR) at 10 mg/kg (p.o.). The note with it: route oral. The procedure, abridged:
as §2

The species named for test [8] is Oryctolagus cuniculus. Description: In vitro inhibition of development of isometric tension, in response to norepinephrine (NE, 10 uM) in rabbit aorta expressed as percent change from control. The procedure, abridged: as §3
Test [9] is filed under the species Oryctolagus cuniculus. Put plainly: Inhibition of [Ca2+] influx in response to a stimulus of KCL (60 uM) expressed as percent change from control. In outline:
as §3

The species named for test [10] is Oryctolagus cuniculus. Put plainly: Inhibition of [Ca2+] influx in response to a stimulus of KCL (60 uM). The procedure, abridged:
as §3

Test [11] is filed under the species Oryctolagus cuniculus. Description: In vitro inhibition of development of isometric tension, in response to norepinephrine (NE, 10 uM) in rabbit aorta. In outline: as §3
The species entered for test [12] is Oryctolagus cuniculus. Description: In vitro inhibition of development of isometric tension, in response to KCl (60 uM) in rabbit aorta. The procedure, abridged: as §3
For test [13], the species on record is Oryctolagus cuniculus. Put plainly: Inhibition of [Ca2+] influx in response to a stimulus of norepinephrine (NE, 10 uM). The procedure, abridged: as §3
Test [14] has as its system Rattus norvegicus. Description: Ability to lower blood pressure in the spontaneously hypertensive rat (SHR) at 3 mg/kg (p.o.). The note with it: route oral. In outline:
as §2

The subject of test [15] is Rattus norvegicus. Description: Ability to lower blood pressure in the spontaneously hypertensive rat (SHR) at 100 mg/kg (p.o.). The note with it: route oral. In outline:
(§4)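 Spontaneously hypertensive rats were given a single oral dose of the compound. The read-out was the maximum fall in blood pressure, in mmHg, after that dose. A P value for significance was reported with each value.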

The test system of test [16] is Rattus norvegicus. Put plainly: Ability to lower blood pressure in the spontaneously hypertensive rat (SHR) at 29 mg/kg (p.o.). The conditions noted are these: route oral. In outline: as §4
Test [17] has as its system Rattus norvegicus. Put plainly: Ability to lower blood pressure in the spontaneously hypertensive rat (SHR) at 30 mg/kg (p.o.). The note with it: route oral. The procedure, abridged:
as §4

As for `COc1ccc(C#Cc2ccccc2)c(CC(C)N(C)CCc2ccc(OC)c(OC)c2)c1` (stereo not drawn), the C175 in the test listed under Cavia porcellus [1] is 0.025 µM. Besides, the “Max fall in blood pressure” value in the test with Rattus norvegicus [2] turned out to be 53 mmHg. For the same compound, in the test listed under Cavia porcellus [3], the “P (Ei)” value was under 0.05. For the same compound, the “Contractile force, % of control” value in the test listed under Cavia porcellus [4] worked out at 70%.

As to `COc1cc(CCNC(C)Cc2cc(OC)ccc2C#Cc2ccccc2)cc(OC)c1` (stereo not drawn), the Change is -23% in the test filed under Oryctolagus cuniculus [5], -15% in the test listed under Oryctolagus cuniculus [6], -13% in the test listed under Oryctolagus cuniculus [8] and -42% in the test filed under Oryctolagus cuniculus [9]. In addition, in the test listed under Cavia porcellus [1], the C175 came to 0.00075 µM. The “P (Ei)” value in the test filed under Cavia porcellus [3] was determined as 0.026. In the test listed under Cavia porcellus [4], the “Contractile force, % of control” value is given as 120%. Further, in the test with Rattus norvegicus [7], the “Max fall in blood pressure” value turned out to be 36 mmHg.

Regarding `COc1cc(CCN(C)C(C)Cc2cc(OC)ccc2C#Cc2ccccc2)cc(OC)c1` (stereo not drawn), the Change is on record as -41% in the test listed under Oryctolagus cuniculus [10], -22% in the test filed under Oryctolagus cuniculus [11], -68% in the test listed under Oryctolagus cuniculus [12] and -10% in the test filed under Oryctolagus cuniculus [13]. Besides, in the test filed under Cavia porcellus [1], the C175 came out at 0.0025 µM. For the same compound, in the test with Rattus norvegicus [14], the “Max fall in blood pressure” value came out at 66 mmHg. Moreover, in the test listed under Cavia porcellus [3], the “P (Ei)” value is on record as 0.5. The “Contractile force, % of control” value in the test filed under Cavia porcellus [4] came to 100%.

In the test filed under Cavia porcellus [1], `COc1ccc(C#Cc2ccccc2)c(CC(C)N(C)CCc2ccc(Cl)c(Cl)c2)c1` (stereo not drawn) displayed a C175 of 0.004 µM. Moreover, the “Max fall in blood pressure” value in the test with Rattus norvegicus [2] turned out to be 67 mmHg. For the same compound, the “P (Ei)” value in the test listed under Cavia porcellus [3] was over 0.5. Also, the “Contractile force, % of control” value in the test filed under Cavia porcellus [4] stood at 90%.

Regarding `COc1ccc(C#Cc2ccccc2)c(CCCN(C)CCc2ccc(OC)c(OC)c2)c1`, the “Max fall in blood pressure” value in the test on Rattus norvegicus [15] worked out at 62 mmHg. Further, the C175 in the test filed under Cavia porcellus [1] is 3 µM. The “P (Ei)” value in the test filed under Cavia porcellus [3] was under 0.05. In the test filed under Cavia porcellus [4], the “Contractile force, % of control” value was found to be 85%.

For `CCCCC#Cc1ccc(OC)cc1CCCN(C)CCc1ccc(OC)c(OC)c1`, in the test on Rattus norvegicus [15], the “Max fall in blood pressure” value came out at 35 mmHg. In the test filed under Cavia porcellus [1], this compound came in with a C175 of 0.2 µM. Moreover, the “P (Ei)” value in the test listed under Cavia porcellus [3] is listed as over 0.5. In the test filed under Cavia porcellus [4], the “Contractile force, % of control” value amounted to 100%.

Consider `COc1ccc(C#Cc2ccccc2)c(CC(C)NCCc2ccc(Cl)c(Cl)c2)c1` (stereo not drawn), for which the Change in the test filed under Oryctolagus cuniculus [10] was -21%; in the test filed under Oryctolagus cuniculus [11], -5%; in the test filed under Oryctolagus cuniculus [12], -20%; in the test filed under Oryctolagus cuniculus [13], -23%. The C175 in the test filed under Cavia porcellus [1] is 0.006 µM. In addition, the “Max fall in blood pressure” value with Rattus norvegicus [14] is reported as 43 mmHg. The “P (Ei)” value in the test listed under Cavia porcellus [3] amounted to 0.205. Moreover, in the test listed under Cavia porcellus [4], the “Contractile force, % of control” value was found to be 115%.

Take `COc1ccc(C#Cc2ccccc2)c(CC(C)NCCc2ccc(OC)c(OC)c2)c1` (stereo not drawn): the Change in the test listed under Oryctolagus cuniculus [10] is listed as -46%; in the test filed under Oryctolagus cuniculus [11], -45%; in the test filed under Oryctolagus cuniculus [12], -68%; in the test listed under Oryctolagus cuniculus [13], -27%. This compound also yielded a C175 in the test listed under Cavia porcellus [1] of 0.027 µM. Moreover, the “Max fall in blood pressure” value in the test with Rattus norvegicus [14] was 37 mmHg. The “P (Ei)” value in the test listed under Cavia porcellus [3] is given as over 0.5. For the same compound, the “Contractile force, % of control” value in the test listed under Cavia porcellus [4] is 95%.

As for `COc1ccc(C#Cc2ccc([S+](C)[O-])cc2)c(CC(C)N(C)CCc2ccc(OC)c(OC)c2)c1` (stereo not drawn), the “Max fall in blood pressure” value in the test on Rattus norvegicus [16] was 29 mmHg. In the test filed under Cavia porcellus [1], the C175 came out at 3 µM. The “P (Ei)” value in the test listed under Cavia porcellus [3] is recorded as under 0.001. Also, the “Contractile force, % of control” value in the test listed under Cavia porcellus [4] worked out at 10%.

Regarding `COc1ccc([C@@H]2Sc3ccccc3N(CCN(C)C)C(=O)[C@@H]2OC(C)=O)cc1` [DILTIAZEM], the Change in the test listed under Oryctolagus cuniculus [10] is reported as -18%; in the test filed under Oryctolagus cuniculus [11], -8%; in the test listed under Oryctolagus cuniculus [12], -84%; in the test listed under Oryctolagus cuniculus [13], -37%. In the test filed under Cavia porcellus [1], this compound came in with a C175 of 0.18 µM. Further, the “Max fall in blood pressure” value with Rattus norvegicus [17] stood at 48 mmHg. The “P (Ei)” value in the test listed under Cavia porcellus [3] was over 0.05. Moreover, in the test listed under Cavia porcellus [4], the “Contractile force, % of control” value is 90%.

As to `COc1ccc(CCN(C)CCCC(C#N)(c2ccc(OC)c(OC)c2)C(C)C)cc1OC` (stereo not drawn) [VERAPAMIL], the Change was -30% in the test listed under Oryctolagus cuniculus [10], -18% in the test listed under Oryctolagus cuniculus [11], -89% in the test listed under Oryctolagus cuniculus [12] and -22% in the test filed under Oryctolagus cuniculus [13]. Also, in the test filed under Cavia porcellus [1], the C175 turned out to be 0.1 µM. Moreover, the “Max fall in blood pressure” value in the test with Rattus norvegicus [17] was determined as 67 mmHg. Moreover, the “P (Ei)” value in the test listed under Cavia porcellus [3] is given as under 0.001. Besides, the “Contractile force, % of control” value in the test filed under Cavia porcellus [4] was 35%.

Source of the values: ChEMBL document CHEMBL1124060, “2-Ethynylbenzenealkanamines. A new class of calcium entry blockers” (1988).
